Test results published in ChEMBL document CHEMBL2346506, “Cytotoxicity and modulation of cancer-related signaling by (Z)- and (E)-3,4,3',5'-tetramethoxystilbene isolated from Eugenia rigida” (J Nat Prod, 2013).
One block for each compound: values may come before it. Calls of active or inactive are those of the source. The rule behind the calls is not given here.

Columns and labels:
[1] = tested on: HL-60; assay: Inhibition of PMA induced ROS generation in human HL60 cells assessed as inhibition of ROA mediated oxidation of DCFH; type: functional, cell-based
Procedure, shortened: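 HL-60 cells (0.8 × 10⁶/mL) in RPMI-1640 with 10% FBS were pretreated 30 min with compound (0.4–100 μM). PMA (100 ng/mL) was then added for 30 min, followed by DCFH-DA (5 μg/mL) for 15 min. DCF fluorescence read at Ex 485 / Em 530 nm and compared with vehicle control. Trolox served as positive control.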

[2] = tested on: LLC-PK1; assay: Cytotoxicity against pig LLC-PK1 cells assessed as growth inhibition measured after 48 hrs by Neutral Red dye assay; conditions: Sus scrofa, LLC-PK1, 48 h
[3] = tested on: HeLa; assay: Inhibition of smad3/4 signaling pathway in human HeLa cells assessed as inhibition of TGF-beta induced luciferase treated 30 mins before induction; type: functional, cell-based
Procedure, shortened: (§1)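 Reporter assay in cells transfected with pathway luciferase plasmids. Cells plated at 0.015 × 10⁶ per well in 10% FBS, switched after 24 h to DMEM with 1% FBS, then transfected. 24 h after transfection, compound (final 40, 60, 80 or 100 μM) was added, followed 30 min later by inducer (IL-6, TGF-β, wnt3a or PMA). Luciferase was read 4 or 6 h after induction (6 h for Notch, Wnt, Hedgehog). Value is the IC50 or the lowest concentration giving maximal 50–60% inhibition; two independent experiments.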

[4] = Inhibition of Hedgehog signaling pathway in human HeLa cells assessed as measured as lowest concentration required 50 to 60 % inhibition of PMA induced luciferase treated 30 mins before induction; type: cell-based; procedure, shortened: as §1
[5] = Inhibition of Hedgehog signaling pathway in human HeLa cells assessed as inhibition of PMA induced luciferase treated 30 mins before induction; type: cell-based
Procedure, shortened: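 HeLa cells plated at 0.015 × 10⁶/well in 10% FBS medium, switched after 24 h to DMEM with 1% FBS, then transfected with a Hedgehog luciferase reporter. After 24 h, compounds were added at 40, 60, 80 or 100 μM final, 30 min before PMA. Luciferase was read 6 h later. The value is the IC50 or lowest concentration giving maximal 50–60% inhibition, from two independent experiments.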

[6] = tested on: HeLa; assay: Inhibition of Stat3 signaling pathway in human HeLa cells assessed as measured as lowest concentration required 50 to 60 % inhibition of IL-6 induced luciferase treated 30 mins before induction; type: functional; procedure, shortened: as §1
[7] = Inhibition of NFkappaB signaling pathway in human HeLa cells assessed as inhibition of PMA induced luciferase treated 30 mins before induction; type: cell-based; procedure, shortened: as §1
[8] = tested on: SK-MEL; assay: Cytotoxicity against human SK-MEL cells assessed as growth inhibition measured after 48 hrs by Neutral Red dye assay
[9] = tested on: HeLa; assay: Inhibition of smad3/4 signaling pathway in human HeLa cells assessed as measured as lowest concentration required 50 to 60 % inhibition of TGF-beta induced luciferase treated 30 mins before induction; type: functional; procedure, shortened: as §1
[10] = tested on: HeLa; assay: Inhibition of Stat3 signaling pathway in human HeLa cells assessed as inhibition of IL-6 induced luciferase treated 30 mins before induction; type: functional, cell-based; procedure, shortened: as §1
[11] = tested on: HeLa; assay: Cytotoxicity against human HeLa cells assessed as growth inhibition measured at 100 uM after 48 hrs by Neutral Red dye assay
[12] = tested on: BT-549; assay: Cytotoxicity against human BT549 cells assessed as growth inhibition measured at 100 uM after 48 hrs by Neutral Red dye assay
[13] = molecular target: Myc proto-oncogene protein (Homo sapiens) (UniProt P01106); assay: Inhibition of Myc signaling pathway in human HeLa cells assessed as measured as lowest concentration required 50 to 60 % inhibition of PMA induced luciferase treated 30 mins before induction; type: cell-based; procedure, shortened: as §1
Myc proto-oncogene protein (Homo sapiens), sequence (P01106 whole entry): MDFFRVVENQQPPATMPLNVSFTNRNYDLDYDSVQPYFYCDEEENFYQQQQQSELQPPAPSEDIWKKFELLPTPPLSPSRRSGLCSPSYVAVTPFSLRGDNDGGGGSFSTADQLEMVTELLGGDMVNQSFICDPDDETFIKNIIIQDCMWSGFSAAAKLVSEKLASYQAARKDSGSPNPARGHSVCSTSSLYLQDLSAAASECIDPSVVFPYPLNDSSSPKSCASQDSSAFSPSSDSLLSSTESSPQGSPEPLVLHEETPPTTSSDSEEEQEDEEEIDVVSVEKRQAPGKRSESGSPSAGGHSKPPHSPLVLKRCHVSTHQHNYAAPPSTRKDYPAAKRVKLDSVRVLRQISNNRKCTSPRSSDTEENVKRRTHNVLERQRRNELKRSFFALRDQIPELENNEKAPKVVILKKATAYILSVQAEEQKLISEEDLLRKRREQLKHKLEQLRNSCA

[14] = Inhibition of Notch signaling pathway in human HeLa cells assessed as measured as lowest concentration required 50 to 60 % inhibition of PMA induced luciferase treated 30 mins before induction; type: cell-based; procedure, shortened: as §1
[15] = Inhibition of Wnt signaling pathway in human HeLa cells assessed as inhibition of Wnt3a induced luciferase treated 30 mins before induction; type: cell-based; procedure, shortened: as §1
[16] = Inhibition of AP1 signaling pathway in human HeLa cells assessed as inhibition of PMA induced luciferase at 100 uM treated 30 mins before induction; type: cell-based; procedure, shortened: as §1
[17] = Inhibition of Notch signaling pathway in human HeLa cells assessed as inhibition of PMA induced luciferase treated 30 mins before induction; type: cell-based; procedure, shortened: as §1
[18] = tested on: Vero; assay: Cytotoxicity against african green monkey Vero cells assessed as growth inhibition measured after 48 hrs by Neutral Red dye assay; conditions: Chlorocebus sabaeus
[19] = tested on: SK-OV-3; assay: Cytotoxicity against human SKOV3 cells assessed as growth inhibition measured after 48 hrs by Neutral Red dye assay; conditions: SK-OV-3, 48 h
[20] = Inhibition of Ets signaling pathway in human HeLa cells assessed as measured as lowest concentration required 50 to 60 % inhibition of PMA induced luciferase treated 30 mins before induction; type: cell-based; procedure, shortened: as §1
[21] = Inhibition of NFkappaB signaling pathway in human HeLa cells assessed as measured as lowest concentration required 50 to 60 % inhibition of PMA induced luciferase treated 30 mins before induction; type: cell-based; procedure, shortened: as §1
[22] = Inhibition of E2F signaling pathway in human HeLa cells assessed as inhibition of PMA induced luciferase at 100 uM treated 30 mins before induction; type: cell-based; procedure, shortened: as §1
[23] = tested on: KB; assay: Cytotoxicity against human KB cells assessed as growth inhibition measured at 100 uM after 48 hrs by Neutral Red dye assay
[24] = tested on: HL-60; assay: Cytotoxicity against human HL60 cells assessed as growth inhibition measured after 48 hrs by XTT assay; type: functional, cell-based; conditions: HL-60, 48 h
[25] = Inhibition of Wnt signaling pathway in human HeLa cells assessed as measured as lowest concentration required 50 to 60 % inhibition of Wnt3a induced luciferase treated 30 mins before induction; type: cell-based; procedure, shortened: as §1
[26] = Inhibition of Ets signaling pathway in human HeLa cells assessed as inhibition of PMA induced luciferase treated 30 mins before induction; type: cell-based; procedure, shortened: as §1
[27] = molecular target: Forkhead box protein O1 (Homo sapiens) (UniProt Q12778); assay: Inhibition of FoxO signaling pathway in human HeLa cells assessed as inhibition of luciferase at 100 uM […]; type: cell-based
Forkhead box protein O1 (Homo sapiens), sequence (Q12778 whole entry): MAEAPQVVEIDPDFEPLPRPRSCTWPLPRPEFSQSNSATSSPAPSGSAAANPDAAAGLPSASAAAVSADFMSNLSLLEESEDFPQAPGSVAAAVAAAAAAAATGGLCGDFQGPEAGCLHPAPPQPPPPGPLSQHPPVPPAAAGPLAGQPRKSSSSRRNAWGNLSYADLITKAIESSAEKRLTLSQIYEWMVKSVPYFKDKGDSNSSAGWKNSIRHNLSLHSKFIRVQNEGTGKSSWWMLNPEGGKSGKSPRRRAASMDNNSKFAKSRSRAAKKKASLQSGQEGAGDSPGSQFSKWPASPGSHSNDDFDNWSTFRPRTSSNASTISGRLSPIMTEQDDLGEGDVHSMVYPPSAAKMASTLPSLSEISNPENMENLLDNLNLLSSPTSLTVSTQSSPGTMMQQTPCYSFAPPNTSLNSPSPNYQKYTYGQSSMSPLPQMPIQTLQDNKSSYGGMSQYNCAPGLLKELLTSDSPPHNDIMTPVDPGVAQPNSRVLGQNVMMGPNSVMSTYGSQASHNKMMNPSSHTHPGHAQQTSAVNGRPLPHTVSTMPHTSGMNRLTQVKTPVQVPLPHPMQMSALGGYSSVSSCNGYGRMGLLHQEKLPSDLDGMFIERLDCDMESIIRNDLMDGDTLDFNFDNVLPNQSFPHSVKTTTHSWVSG

[28] = molecular target: T1, Nitric oxide synthase, inducible (Mus musculus, UniProt P29477); assay: Inhibition of iNOS in LPS-induced mouse RAW264.7 cells assessed as inhibition of […] at measured after 24 hrs; type: cell-based
T1 sequence (P29477 whole entry): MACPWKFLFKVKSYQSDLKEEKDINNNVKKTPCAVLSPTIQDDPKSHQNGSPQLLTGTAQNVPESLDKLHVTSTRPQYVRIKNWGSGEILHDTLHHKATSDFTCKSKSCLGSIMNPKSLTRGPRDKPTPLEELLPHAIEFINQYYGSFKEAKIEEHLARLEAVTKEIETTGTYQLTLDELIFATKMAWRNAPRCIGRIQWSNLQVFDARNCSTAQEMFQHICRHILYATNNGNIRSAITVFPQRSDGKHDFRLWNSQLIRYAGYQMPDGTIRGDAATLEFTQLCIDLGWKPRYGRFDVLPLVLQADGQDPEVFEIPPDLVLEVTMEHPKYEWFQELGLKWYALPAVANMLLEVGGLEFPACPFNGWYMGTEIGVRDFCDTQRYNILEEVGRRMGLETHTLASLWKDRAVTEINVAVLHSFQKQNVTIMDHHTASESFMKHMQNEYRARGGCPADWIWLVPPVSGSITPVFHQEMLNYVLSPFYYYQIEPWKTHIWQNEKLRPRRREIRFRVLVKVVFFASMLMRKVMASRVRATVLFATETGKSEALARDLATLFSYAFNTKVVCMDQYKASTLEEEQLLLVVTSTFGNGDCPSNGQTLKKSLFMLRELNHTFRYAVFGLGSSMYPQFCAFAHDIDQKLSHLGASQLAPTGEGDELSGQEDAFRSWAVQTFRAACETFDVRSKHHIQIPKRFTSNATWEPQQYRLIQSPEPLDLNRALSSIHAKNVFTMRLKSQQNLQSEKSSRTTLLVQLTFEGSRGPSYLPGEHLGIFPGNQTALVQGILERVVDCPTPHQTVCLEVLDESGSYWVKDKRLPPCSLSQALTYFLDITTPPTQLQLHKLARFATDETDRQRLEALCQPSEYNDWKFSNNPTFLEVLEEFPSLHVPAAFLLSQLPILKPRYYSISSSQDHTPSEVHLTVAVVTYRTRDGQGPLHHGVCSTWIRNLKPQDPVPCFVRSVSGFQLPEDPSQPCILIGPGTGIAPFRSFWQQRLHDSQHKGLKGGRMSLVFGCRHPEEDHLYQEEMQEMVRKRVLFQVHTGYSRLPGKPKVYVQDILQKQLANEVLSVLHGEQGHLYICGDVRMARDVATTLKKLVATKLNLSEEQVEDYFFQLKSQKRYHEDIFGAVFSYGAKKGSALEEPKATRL
Procedure, shortened: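 Mouse RAW 264.7 macrophages were seeded at 50 000 cells/well and grown 24 h. They were pretreated with samples for 30 min, then stimulated with LPS at 5 μg/mL for 24 h. Nitrite in the supernatant was measured by Griess reagent, and inhibition was calculated against the vehicle control. IC50 came from dose–response curves, with cytotoxicity checked in parallel.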

IC50 [1]: 1.4 µM
SMILES: Cc1c(C)c2c(c(C)c1O)CCC(C)(C(=O)O)O2 (stereo not drawn) [TROLOX]

SMILES: Oc1ccc(/C=C/c2cc(O)cc(O)c2)cc1 [RESVERATROL]
IC50 [2]: 52.5 µM
IC50 [3]: 50 µM
MED [4]: 40 µM
IC50 [5]: 40 µM
MED [6]: 53 µM
IC50 [7]: 50 µM
IC50 [8]: 47.3 µM
MED [9]: 33 µM
IC50 [10]: 70 µM
growth inhibition (GI) [11]: inactive
growth inhibition (GI) [12]: inactive
MED [13]: 55 µM
MED [14]: 40 µM
IC50 [15]: 60 µM
inhibition [16]: < 40%
IC50 [17]: 40 µM
IC50 [18]: 73.6 µM
IC50 [19]: 113 µM
MED [20]: 55 µM
MED [21]: 60 µM
inhibition [22]: < 40%
growth inhibition (GI) [23]: inactive
IC50 [24]: 31.8 µM
MED [25]: 70 µM
IC50 [26]: 50 µM
inhibition [27]: < 40%

IC50 [28]: 8 µM
SMILES: C=C1C(=O)O[C@@H]2C3O[C@]3(C)CC/C=C(\C)CC[C@@H]12 (stereo partly drawn)
